{
  "source": "paper PMC3896217",
  "about": "(Biochemistry, 2013)",
  "molecular_target": "T1, B31 DBPA (Borreliella burgdorferi, UniProt O50917)",
  "T1 sequence (O50917 24-191)": "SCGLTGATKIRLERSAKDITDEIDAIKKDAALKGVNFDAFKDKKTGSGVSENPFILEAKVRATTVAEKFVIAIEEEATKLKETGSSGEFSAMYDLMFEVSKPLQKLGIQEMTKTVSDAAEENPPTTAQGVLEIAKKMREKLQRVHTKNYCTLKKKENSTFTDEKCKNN",
  "test": "NMR control titration for non-specific TEMPO-DBPA interactions",
  "type": "binding, Borrelia burgdorferi",
  "conditions": "similar protein-to-ligand ratios as TEMPO-labeled heparin dp6",
  "procedure,_shortened": "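Samples of 400 μL held 150 to 200 μM ¹⁵N-labelled B31 WT DBPA in 50 mM NaH₂PO₄, pH 6.5, 150 mM NaCl. The DBPA construct was a His-tagged fusion expressed in E. coli BL21(DE3) in M9 medium, Ni-affinity purified and cleaved with USP2. Amide ¹H transverse relaxation was measured with delays of 1, 4.5, 8, 11.5, 15 and 18.5 ms.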",
  "data": [
    {"compound": "CC1(C)CC(N)CC(C)(C)N1[O]", "note": "[4-amino-TEMPO]", "values": [
      {"measurement": "changes in transverse relaxation rates of the protein", "result": "no significant changes"}
    ]}
  ]
}
